Active and inactive are the calls of the source. No cut-off for these calls is given here.
Key:
[1] = Clearance in mouse at 0.5 mg/kg, iv; format: ADME, organism-based; conditions: in vivo
[2] = target: C-C chemokine receptor type 4 (Homo sapiens) (UniProt P51679); assay: Antagonist activity at human Gi/G0-coupled CCR4 receptor expressed in CHO-K1 cells assessed as inhibition of CCL22-induced beta arrestin2 recruitment at 500 nM preincubated for 30 mins followed by CCL22 stimulation and measured after 90 to 180 mins by pathhunter assay; format: cell-based
[3] = Clearance in dog at 0.5 mg/kg, iv; format: ADME, organism-based, Canis lupus familiaris; conditions: in vivo
[4] = target: Cytochrome P450 2D6 (Homo sapiens, UniProt P10635); assay: Inhibition of CYP2D6 in human liver microsomes using bufuralol hydrochloride salt as substrate incubated for 20 mins in presence of NADPH by LC-MS/MS analysis; format: ADME
[5] = tested on: Panc02; assay: Antitumor activity against mouse Panc02 cells allografted in C57BL/6 mouse assessed as reduction in tumor growth at 50 mg/kg, po qd for 38 days; format: functional, organism-based
Method in brief: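 Pan02-OVA syngeneic tumor model. Compound given 50 mg/kg PO QD on a therapeutic schedule, alone or combined with anti-CTLA-4 antibody; tumor growth tracked. Groups compared by two-tailed t-test.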

[6] = tested on: Panc02; assay: Antitumor activity against mouse Panc02 cells implanted in po dosed C57BL/6 mouse assessed as inhibition of GFP-positive Treg cell migration in to tumor micro environment administered 30 mins prior to Treg cell population addition followed by daily compound dosing for 5 days and measured on day 6 by flow cytometry analysis; format: functional, organism-based
Method in brief: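 Pan02 pancreatic ductal adenocarcinoma mice. Oral compound at several doses; adoptively transferred GFP+ iTreg counted in the tumor, with spleen, skin and lung also examined.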

[7] = target: C-C chemokine receptor type 1 (Homo sapiens) (UniProt P32246); assay: Antagonist activity at human Gi/G0-coupled CCR1 receptor assessed as inhibition of CCL3-induced beta arrestin2 recruitment at 500 nM preincubated for 30 mins followed by CCL3 stimulation and measured after 90 to 180 mins by pathhunter assay
[8] = Half life in mouse at 0.5 mg/kg, iv; format: ADME, organism-based; conditions: in vivo
[9] = target: C-X-C chemokine receptor type 6 (Homo sapiens) (UniProt O00574); assay: Antagonist activity at human Gi/G0-coupled CXCR6 assessed as inhibition of CXCL16-induced beta arrestin2 recruitment at 500 nM preincubated for 30 mins followed by CXCL16 stimulation and measured after 90 to 180 mins by pathhunter assay
[10] = tested on: CT26; assay: Antitumor activity against mouse CT26 cells allografted in Balb/c mouse assessed as reduction in tumor volume at 50 mg/kg, po qd for 28 days starting from 3 days post inoculation measured twice weekly; format: functional, organism-based
[11] = target: C-C chemokine receptor type 3 (Homo sapiens) (UniProt P51677); assay: Antagonist activity at human Gi/G0-coupled CCR3 receptor expressed in CHO-K1 cells assessed as inhibition of CCL13-induced beta arrestin2 recruitment at 500 nM preincubated for 30 mins followed by CCL13 stimulation and measured after 90 to 180 mins by pathhunter assay; format: cell-based
[12] = target: C-C chemokine receptor type 7 (Homo sapiens) (UniProt P32248); assay: Antagonist activity at human Gi/G0-coupled CCR7 receptor assessed as inhibition of CCL19-induced beta arrestin2 recruitment at 500 nM preincubated for 30 mins followed by CCL19 stimulation and measured after 90 to 180 mins by pathhunter assay
[13] = target: Atypical chemokine receptor 3 (Homo sapiens) (UniProt P25106); assay: Antagonist activity at human CXCR7 assessed as inhibition of CXCL12-induced beta arrestin2 recruitment at 500 nM preincubated for 30 mins followed by CXCL12 stimulation and measured after 90 to 180 mins by pathhunter assay
[14] = target: C-C chemokine receptor type 10 (Homo sapiens) (UniProt P46092); assay: Antagonist activity at human Gi/G0-coupled CCR10 receptor expressed in human U2OS cells assessed as inhibition of CCL27-induced beta arrestin2 recruitment at 500 nM preincubated for 30 mins followed by CCL27 stimulation and measured after 90 to 180 mins by pathhunter assay; format: cell-based
[15] = target: C-X-C chemokine receptor type 1 (Homo sapiens) (UniProt P25024); assay: Antagonist activity at human Gi/G0-coupled CXCR1 expressed in CHOK1 cells assessed as inhibition of CXCL8-induced beta arrestin2 recruitment at 500 nM preincubated for 30 mins followed by CXCL8 stimulation and measured after 90 to 180 mins by pathhunter assay; format: cell-based; conditions: CHO-K1
[16] = Terminal half life in cynomolgus monkey at 0.5 mg/kg, iv; format: ADME, organism-based, Macaca fascicularis; conditions: in vivo, read-out: beta t1/2 (converted)
[17] = Oral bioavailability in mouse at 2 mg/kg; format: ADME, organism-based; conditions: in vivo
[18] = Oral bioavailability in cynomolgus monkey at 2 mg/kg; format: ADME, organism-based, Macaca fascicularis; conditions: in vivo
[19] = target: Cytochrome P450 3A4 (Homo sapiens, UniProt P08684); assay: Inhibition of CYP3A4 in human liver microsomes using midazolam hydrochloride as substrate incubated for 20 mins in presence of NADPH by LC-MS/MS analysis; format: ADME
[20] = target: Chemerin-like receptor 1 (Homo sapiens) (UniProt Q99788); assay: Antagonist activity at human CMKLR1 expressed in CHOK1 cells assessed as inhibition of chemerin-induced beta arrestin2 recruitment at 500 nM preincubated for 30 mins followed by chemerin stimulation and measured after 90 to 180 mins by pathhunter assay; format: cell-based; conditions: CHO-K1
[21] = target: CYP3A4 (Homo sapiens, UniProt P08684); assay: Ratio of IC50 for time-dependent inhibition of CYP3A4 in human liver microsomes using midazolam hydrochloride as substrate in presence of NADPH to IC50 for time-dependent inhibition of CYP3A4 in human liver microsomes using midazolam hydrochloride as substrate absence of NADPH; conditions: probe midazolam hydrochloride, read-out: Ratio IC50
[22] = Clearance in cynomolgus monkey at 0.5 mg/kg, iv; format: ADME, organism-based, Macaca fascicularis; conditions: in vivo

C-C chemokine receptor type 3 (Homo sapiens), sequence (P51677 whole entry): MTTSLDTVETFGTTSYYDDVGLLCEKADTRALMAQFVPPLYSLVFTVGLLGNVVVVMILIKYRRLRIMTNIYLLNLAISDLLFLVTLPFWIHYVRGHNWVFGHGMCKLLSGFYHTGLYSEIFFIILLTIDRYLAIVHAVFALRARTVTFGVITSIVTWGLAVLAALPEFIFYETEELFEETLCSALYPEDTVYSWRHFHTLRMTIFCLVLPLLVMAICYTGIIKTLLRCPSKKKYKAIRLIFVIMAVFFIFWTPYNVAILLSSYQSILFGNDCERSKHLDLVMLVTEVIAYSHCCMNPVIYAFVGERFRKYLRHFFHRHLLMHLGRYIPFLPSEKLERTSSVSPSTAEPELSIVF
Cytochrome P450 3A4, sequence (P08684 whole entry): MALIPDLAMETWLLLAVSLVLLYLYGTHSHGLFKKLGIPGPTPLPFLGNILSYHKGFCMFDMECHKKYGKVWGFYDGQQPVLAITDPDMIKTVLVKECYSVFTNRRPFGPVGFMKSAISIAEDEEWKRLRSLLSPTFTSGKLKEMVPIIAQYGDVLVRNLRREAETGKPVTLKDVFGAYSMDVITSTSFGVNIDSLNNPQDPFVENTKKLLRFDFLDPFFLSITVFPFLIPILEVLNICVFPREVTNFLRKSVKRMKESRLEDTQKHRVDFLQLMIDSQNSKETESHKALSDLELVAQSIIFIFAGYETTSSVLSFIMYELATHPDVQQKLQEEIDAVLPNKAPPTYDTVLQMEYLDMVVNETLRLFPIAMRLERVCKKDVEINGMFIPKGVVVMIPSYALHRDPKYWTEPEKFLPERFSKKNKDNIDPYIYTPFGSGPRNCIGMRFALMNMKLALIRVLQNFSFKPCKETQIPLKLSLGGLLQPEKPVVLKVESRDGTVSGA
CYP3A4, sequence (P08684 whole entry): as above
C-C chemokine receptor type 7 (Homo sapiens), sequence (P32248 whole entry): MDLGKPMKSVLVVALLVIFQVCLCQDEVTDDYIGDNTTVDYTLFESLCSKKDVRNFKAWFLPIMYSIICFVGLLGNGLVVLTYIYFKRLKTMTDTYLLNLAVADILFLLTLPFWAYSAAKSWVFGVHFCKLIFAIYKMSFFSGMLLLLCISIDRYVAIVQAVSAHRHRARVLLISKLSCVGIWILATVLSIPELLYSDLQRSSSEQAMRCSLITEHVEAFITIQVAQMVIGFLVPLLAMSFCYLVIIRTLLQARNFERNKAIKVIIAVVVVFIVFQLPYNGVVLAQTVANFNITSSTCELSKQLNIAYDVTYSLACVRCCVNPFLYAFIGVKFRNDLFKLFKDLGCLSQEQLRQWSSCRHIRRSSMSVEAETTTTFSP
C-C chemokine receptor type 1 (Homo sapiens), sequence (P32246 whole entry): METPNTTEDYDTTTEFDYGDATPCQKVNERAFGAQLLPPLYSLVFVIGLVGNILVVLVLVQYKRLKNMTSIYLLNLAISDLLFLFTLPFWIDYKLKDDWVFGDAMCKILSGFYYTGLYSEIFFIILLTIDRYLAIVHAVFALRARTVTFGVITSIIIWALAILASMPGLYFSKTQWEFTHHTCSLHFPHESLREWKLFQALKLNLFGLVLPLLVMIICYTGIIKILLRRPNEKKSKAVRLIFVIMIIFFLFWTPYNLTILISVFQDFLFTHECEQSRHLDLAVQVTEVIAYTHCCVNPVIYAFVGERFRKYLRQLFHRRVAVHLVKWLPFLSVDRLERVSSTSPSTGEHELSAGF
C-X-C chemokine receptor type 6 (Homo sapiens), sequence (O00574 whole entry, looked up): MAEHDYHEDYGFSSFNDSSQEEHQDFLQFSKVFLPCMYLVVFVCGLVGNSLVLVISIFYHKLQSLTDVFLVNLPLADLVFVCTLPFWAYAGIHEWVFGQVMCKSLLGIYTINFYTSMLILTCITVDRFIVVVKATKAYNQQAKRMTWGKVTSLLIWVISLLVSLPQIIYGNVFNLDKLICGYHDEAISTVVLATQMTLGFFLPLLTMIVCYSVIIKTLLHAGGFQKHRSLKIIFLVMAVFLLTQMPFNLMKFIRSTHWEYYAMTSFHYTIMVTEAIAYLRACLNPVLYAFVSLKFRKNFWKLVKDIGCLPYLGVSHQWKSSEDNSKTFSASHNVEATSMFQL
C-X-C chemokine receptor type 1 (Homo sapiens), sequence (P25024 whole entry): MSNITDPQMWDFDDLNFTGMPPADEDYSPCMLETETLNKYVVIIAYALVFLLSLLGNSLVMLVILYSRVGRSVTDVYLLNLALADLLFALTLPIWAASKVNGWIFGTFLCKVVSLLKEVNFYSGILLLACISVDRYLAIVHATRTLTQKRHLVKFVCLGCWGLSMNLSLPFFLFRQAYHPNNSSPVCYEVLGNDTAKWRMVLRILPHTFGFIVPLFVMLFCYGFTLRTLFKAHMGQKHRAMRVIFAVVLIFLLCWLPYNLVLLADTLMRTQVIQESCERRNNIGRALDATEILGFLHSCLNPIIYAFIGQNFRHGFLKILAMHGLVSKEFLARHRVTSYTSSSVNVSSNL
C-C chemokine receptor type 10 (Homo sapiens), sequence (P46092 whole entry): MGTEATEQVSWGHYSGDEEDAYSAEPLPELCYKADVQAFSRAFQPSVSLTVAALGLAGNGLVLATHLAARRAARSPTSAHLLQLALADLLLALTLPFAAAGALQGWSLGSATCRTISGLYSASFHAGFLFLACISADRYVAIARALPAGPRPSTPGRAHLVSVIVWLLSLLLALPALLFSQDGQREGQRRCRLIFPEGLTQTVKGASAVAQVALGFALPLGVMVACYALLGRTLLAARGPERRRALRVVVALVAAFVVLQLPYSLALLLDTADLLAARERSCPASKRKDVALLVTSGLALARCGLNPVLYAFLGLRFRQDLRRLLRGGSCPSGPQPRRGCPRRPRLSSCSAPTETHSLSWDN
Cytochrome P450 2D6, sequence (P10635 whole entry): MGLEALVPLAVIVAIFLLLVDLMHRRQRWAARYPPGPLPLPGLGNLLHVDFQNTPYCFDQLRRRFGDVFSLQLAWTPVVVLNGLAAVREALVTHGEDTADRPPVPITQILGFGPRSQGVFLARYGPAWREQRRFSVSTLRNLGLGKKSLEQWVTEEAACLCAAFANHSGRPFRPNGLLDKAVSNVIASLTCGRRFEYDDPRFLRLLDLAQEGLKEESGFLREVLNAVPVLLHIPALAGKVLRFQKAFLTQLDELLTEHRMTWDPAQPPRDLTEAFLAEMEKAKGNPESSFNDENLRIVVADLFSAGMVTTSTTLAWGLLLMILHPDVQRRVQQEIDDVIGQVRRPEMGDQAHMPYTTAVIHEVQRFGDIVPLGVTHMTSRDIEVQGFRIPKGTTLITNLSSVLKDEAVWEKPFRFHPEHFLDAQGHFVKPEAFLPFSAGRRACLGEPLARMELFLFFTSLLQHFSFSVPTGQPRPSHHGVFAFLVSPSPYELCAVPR
C-C chemokine receptor type 4 (Homo sapiens), sequence (P51679 whole entry): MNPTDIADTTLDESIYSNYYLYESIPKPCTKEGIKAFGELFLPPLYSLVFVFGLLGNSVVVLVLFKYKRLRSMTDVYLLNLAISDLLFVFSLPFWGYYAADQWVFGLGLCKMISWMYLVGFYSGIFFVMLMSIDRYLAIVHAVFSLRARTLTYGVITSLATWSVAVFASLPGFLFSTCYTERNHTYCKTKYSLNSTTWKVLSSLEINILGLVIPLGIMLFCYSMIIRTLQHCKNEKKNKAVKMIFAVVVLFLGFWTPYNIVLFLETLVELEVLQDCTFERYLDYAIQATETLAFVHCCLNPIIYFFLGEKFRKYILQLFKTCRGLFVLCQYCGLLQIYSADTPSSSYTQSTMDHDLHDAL
Atypical chemokine receptor 3 (Homo sapiens), sequence (P25106 whole entry): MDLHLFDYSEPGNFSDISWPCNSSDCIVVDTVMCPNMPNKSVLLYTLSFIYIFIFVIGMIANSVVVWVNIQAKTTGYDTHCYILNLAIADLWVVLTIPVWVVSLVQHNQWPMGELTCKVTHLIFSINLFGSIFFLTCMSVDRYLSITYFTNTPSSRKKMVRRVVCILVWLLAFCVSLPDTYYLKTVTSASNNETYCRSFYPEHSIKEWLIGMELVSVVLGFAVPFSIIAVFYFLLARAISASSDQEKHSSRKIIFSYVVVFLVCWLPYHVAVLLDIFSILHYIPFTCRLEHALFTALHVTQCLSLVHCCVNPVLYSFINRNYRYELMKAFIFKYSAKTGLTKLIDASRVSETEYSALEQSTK
Chemerin-like receptor 1 (Homo sapiens), sequence (Q99788 whole entry): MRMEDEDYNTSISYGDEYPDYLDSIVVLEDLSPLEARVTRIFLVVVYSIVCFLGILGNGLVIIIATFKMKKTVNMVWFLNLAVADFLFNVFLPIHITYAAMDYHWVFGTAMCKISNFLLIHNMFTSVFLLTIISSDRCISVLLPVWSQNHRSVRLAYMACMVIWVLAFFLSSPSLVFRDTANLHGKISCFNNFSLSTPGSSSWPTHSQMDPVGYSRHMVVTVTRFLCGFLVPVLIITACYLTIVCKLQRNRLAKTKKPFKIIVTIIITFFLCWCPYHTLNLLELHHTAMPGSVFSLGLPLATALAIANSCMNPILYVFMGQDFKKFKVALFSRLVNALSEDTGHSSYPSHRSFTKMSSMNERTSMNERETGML

- clearance [1]: 10.2 mL/min/kg
- Activity [2]: Active
- clearance [3]: 7.3 mL/min/kg
- IC50 [4]: > 40 µM
- Activity [7]: inactive
- half-life [8]: 6.9 h
- Activity [9]: inactive
- Activity [11]: inactive
- Activity [12]: inactive
- Activity [13]: inactive
- Activity [14]: inactive
- Activity [15]: inactive
- half-life [16]: 10.7 h
- bioavailability [17]: 29%
- bioavailability [18]: 41%
- IC50 [19]: > 40 µM
- Activity [20]: inactive
- clearance [22]: 3.7 mL/min/kg
SMILES: C[C@H](c1ccc(Cl)cc1Cl)n1nc(C#N)c2ncc(N3CC([C@H]4CCCN(CCO)C4)C3)nc21
- Activity [5]: Active
- Activity [6]: Dose-dependent effect
- Activity [10]: Active
- IC50 shift [21]: 1.2
